Shown are actives, neighbours in structure and some others; about 2.9% of the full set was active somewhere.
PRMT1 FP inh = PRMT1 methyltransferase inhibitors, primary screen, biochemical, fluorescence polarization; Protein arginine N-methyltransferase 1 (Homo sapiens), Q99873; recombinant PRMT1, activity-based probe fluorescence polarization; inhibition, % at 2.79 µM; hit rate 1.3% among 370,000;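 active = inhibition above about 21% made by adding two undisclosed values, limit read from the data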
ABHD5-PLIN5 inh = ABHD5-PLIN5 interaction inhibitors, primary screen, cell lysate, split luciferase complementation, luminescence; Perilipin-5 (Homo sapiens) + 1-acylglycerol-3-phosphate O-acyltransferase ABHD5 (Homo …; Split G. princeps luciferase complementation, 4 h; inhibition, % at 4 µM; hit rate 0.78% among 360,000; AID 602281, 2012;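 active = inhibition above the mean inhibition across every tested compound plus 3 SD, cut at about 22% in these data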;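 also: 0% = DMSO only wells and the 100% control is not disclosed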
APOBEC3G inh = APOBEC3G DNA deaminase inhibitors, primary screen, biochemical, fluorescence, single-stranded DNA substrate, uHTS; DNA dC->dU-editing enzyme APOBEC-3G (Homo sapiens), Q9HC16; inhibition, % at 20 µM; AID 493012, 2011; hit rate 0.28% among 330,000; recombinant A3G, ssDNA deamination FAM/TAMRA fluorescence;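 active = inhibition of at least 40% at 20 µM, with no more than 30% in the related APOBEC3A deaminase screen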;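 also: plate controls were DMSO wells with A3G for no effect and wells lacking A3G enzyme for full effect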
HCV core dimer = inhibitors of HCV core protein dimerization, primary screen, biochemical, TR-FRET, high-throughput. inhibition, % at 5 µM. hit rate 0.33% among 300,000. TR-FRET GST/Flag-core106 dimerization, 1536-well. AID 1899, 2009;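 active = inhibition above the mean of all tested compounds plus 3 SD, set per screening campaign, cut at about 45% in these data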
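test system = GST/Flag-tagged HCV core106 proteins | probe or stimulus = Eu donor and XL665 acceptor anti-tag antibodies | times = compound-protein-antibody incubation 4 h at 22.5 °C | signal = TR-FRET, excitation 340 nm, emission 617 and 671 nm | measure = percent inhibition of core106 dimerization signal | controls = wells lacking GST-core106 and wells with excess unlabelled core106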
A3A deaminase = APOBEC3A ssDNA deaminase inhibitors, primary screen, selectivity assay for APOBEC3G inhibitor project, biochemical, FAM/TAMRA oligo cleavage fluorescence. recombinant A3A, FAM/TAMRA ssDNA deamination fluorescence. inhibition, % at 20 µM. hit rate 0.41% among 330,000. AID 493011, 2011;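 active = at least 40% inhibition at 20 µM here, with at most 30% in a related deaminase screen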;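 also: plate controls were A3A with DMSO for no effect and wells lacking A3A enzyme for full effect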
NS3 helicase inh = inhibitors of HCV NS3 helicase, primary screen, biochemical, Cy5 molecular beacon fluorescence | NS3 helicase DNA unwinding | hit rate 0.56% among 290,000 | inhibition, % at 10.9 µM;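 active = inhibition above the mean of all tested compounds plus 3 SD, set per campaign, cut at about 35% in these data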;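 also: 0% = DMSO wells and 100% = thioflavine S control wells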
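System: HCV NS3 helicase fragment; control set: DMSO and thioflavine S; technique: Cy5 fluorescence at 0 and 60 min, beacon hairpin quenching; reagent: beacon DNA duplex substrate plus ATP; replicates: singlicate; schedule: 1 h reaction at 25 °C, ATP-initiated; medium: MOPS buffer pH 6.5 with MgCl2, DTT, Tween20, BSA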
Starred values were filed as active, the others as inactive.

For Cc1[nH]n(-c2ccccc2)c(=O)c1Sc1ccc(Cl)cc1 the results were PRMT1 FP inh 4.0, ABHD5-PLIN5 inh -9.1, APOBEC3G inh -1.5, HCV core dimer 6.7, A3A deaminase 0.1 and NS3 helicase inh 20.0.
For COc1ccc(S[C@]2(C(=O)N3CCCC3)CC(=O)N(S(=O)(=O)c3ccc(F)cc3)[C@@H]2c2ccc(OC)cc2)cc1 the results were PRMT1 FP inh 20.3.
For O=C(CSc1nnnn1-c1ccccc1)NC(=O)NCc1ccco1 the results were PRMT1 FP inh 14.5, ABHD5-PLIN5 inh 6.7, APOBEC3G inh 7.2, HCV core dimer 60.1*, A3A deaminase 14.6 and NS3 helicase inh 6.8.
Screening CC1=Nc2nc(N3CCCCC3)c(C#N)c3c4c(nc(c23)N1)N(c1ccc(C(C)C)cc1)C(=O)C4 returned PRMT1 FP inh 6.7, ABHD5-PLIN5 inh -4.3, APOBEC3G inh -1.0, HCV core dimer 46.2*, A3A deaminase 1.2 and NS3 helicase inh 30.1.
CCc1cc(C(=O)N(CCCOC)c2c(N)n(Cc3ccccc3)c(=O)[nH]c2=O)sc1C was read as PRMT1 FP inh -1.5, ABHD5-PLIN5 inh -5.7, APOBEC3G inh -5.9, HCV core dimer 0.3 and A3A deaminase 3.7.
`O=C(CN1C(=O)S/C(=C\c2ccccc2F)C1=O)Nc1ccccc1O` gave PRMT1 FP inh 21.7*, ABHD5-PLIN5 inh 4.5, APOBEC3G inh -6.4, HCV core dimer -3.3, A3A deaminase 1.5 and NS3 helicase inh -10.9.
Screening COC(=O)[C@]12C[C@H](CC(=O)NCc3cccc(C(F)(F)F)c3)C(=O)N(Cc3cccc4ccccc34)C1=C[C@H](C1CCCC1)O[C@@H]2C returned PRMT1 FP inh -0.2.
For Cc1ccc(NNC(=O)Nc2ccc(Cl)cc2)nn1 the results were PRMT1 FP inh 24.2*, ABHD5-PLIN5 inh -2.6, APOBEC3G inh 8.6, HCV core dimer 4.3, A3A deaminase 0.8 and NS3 helicase inh -14.2.
Screening COc1cc(OC)cc(C(=O)N[C@H](C(=O)OCC(=O)N2CCN(S(=O)(=O)c3ccc(C)cc3)CC2)C(C)C)c1 returned PRMT1 FP inh 2.5 and ABHD5-PLIN5 inh -4.7.
O=C(NCC1CCCCC1)c1cc2ccccc2cc1O was read as PRMT1 FP inh -2.2, ABHD5-PLIN5 inh -2.4, APOBEC3G inh -2.8, HCV core dimer 3.8, A3A deaminase -4.6 and NS3 helicase inh 10.3.
Screening Cc1cccc(N2CC(C(=O)Nc3nnc(SCC(=O)Nc4nccs4)s3)CC2=O)c1 (stereo not drawn) returned PRMT1 FP inh 2.7, ABHD5-PLIN5 inh 1.0, APOBEC3G inh -2.7, HCV core dimer 50.1*, A3A deaminase 2.1 and NS3 helicase inh 2.5.
Screening O=C(Nc1ccc(Cl)cc1)NC1CCCC1Cc1ccco1 (stereo not drawn) returned ABHD5-PLIN5 inh 49.3*, APOBEC3G inh -1.8, HCV core dimer 1.2, A3A deaminase 4.2 and NS3 helicase inh 18.6.
For CCCCC1(CO)C(=O)N(c2ccccc2)N(c2ccccc2)C1=O the results were PRMT1 FP inh 9.2, ABHD5-PLIN5 inh -1.1, APOBEC3G inh -3.6, HCV core dimer -1.7, A3A deaminase 3.2 and NS3 helicase inh -8.8.
`NC(=O)c1ccsc1NC(=O)COC(=O)[C@@H]1CCCN1C(=O)c1cccs1` gave PRMT1 FP inh 4.0 and ABHD5-PLIN5 inh 1.5.
`COc1cccc(/C=N/Nc2ncnc3c2[nH]c2ccc(C)cc23)c1OC` gave PRMT1 FP inh -1.6, ABHD5-PLIN5 inh 8.1, APOBEC3G inh -2.3, HCV core dimer 48.5*, A3A deaminase 4.0 and NS3 helicase inh -12.7.
Screening CC(Oc1ccc2c(c1)oc(=O)c1ccccc12)C(=O)NC(Cc1c[nH]c2ccc(O)cc12)C(=O)O (stereo not drawn) returned PRMT1 FP inh 22.1*, ABHD5-PLIN5 inh -0.5, APOBEC3G inh 20.5, HCV core dimer -2.6, A3A deaminase 3.8 and NS3 helicase inh 15.1.
Screening CC(=O)Nc1cc(-c2ccccc2CN(C)C)cn2c(-c3ccc(F)c(Cl)c3)cnc12 returned PRMT1 FP inh -2.0 and ABHD5-PLIN5 inh 17.2.
For COc1cc(OC)c(NC(=O)c2ccc3c(SCC(=O)O)c4c(nc3c2)CCCC4)cc1Cl the results were PRMT1 FP inh 6.6, ABHD5-PLIN5 inh 6.5, APOBEC3G inh -6.2, HCV core dimer 46.9*, A3A deaminase -2.6 and NS3 helicase inh 29.8.

Screens: PubChem BioAssay, several laboratories
